The values below come from ChEMBL document CHEMBL3112476, “Inhibition of IκB kinase-β and IκB kinase-α by heterocyclic adamantyl arotinoids” (Bioorg Med Chem, 2014).

Experiment [1] addresses T1, Retinoic acid receptor RXR-alpha (Homo sapiens) (UniProt P19793).
T1 sequence (whole entry): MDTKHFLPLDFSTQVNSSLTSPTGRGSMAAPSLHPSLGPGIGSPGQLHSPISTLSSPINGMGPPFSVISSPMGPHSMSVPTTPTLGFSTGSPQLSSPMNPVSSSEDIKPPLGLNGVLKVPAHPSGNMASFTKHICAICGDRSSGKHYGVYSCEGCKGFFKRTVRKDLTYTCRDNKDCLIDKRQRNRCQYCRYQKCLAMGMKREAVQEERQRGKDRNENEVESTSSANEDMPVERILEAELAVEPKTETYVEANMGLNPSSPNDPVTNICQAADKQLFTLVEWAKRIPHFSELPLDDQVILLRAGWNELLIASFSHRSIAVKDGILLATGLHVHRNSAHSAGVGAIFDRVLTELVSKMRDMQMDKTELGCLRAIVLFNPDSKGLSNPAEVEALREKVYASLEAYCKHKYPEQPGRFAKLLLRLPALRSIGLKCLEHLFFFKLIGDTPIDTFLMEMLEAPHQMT
Put plainly: Agonist activity at recombinant GST-tagged RXRalpha LBD (unknown origin) assessed as induction of biotinylated SRC-1-676-700 coactivator recruitment after 4 hrs by TR-FRET assay. The method in brief: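 5 nM GST-RXRα LBD was incubated with 150 nM biotin-SRC-1 676-700 peptide at room temperature in binding buffer (25 mM Hepes pH 7.4, 100 mM NaCl, 0.025% BSA, 5% glycerol, 0.005% Tween-20, 2.5 mM DTT; ≤1% DMSO). Detection used 2 nM Eu-anti-GST plus 37.5 nM streptavidin-allophycocyanin. The 665/615 nm ratio was read at 4 h and expressed as Delta F% versus no-receptor control.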
In general terms: TR-FRET usually uses a lanthanide donor and a delayed reading to cut background.

Experiment [2] deals with T1, Retinoic acid receptor RXR-alpha (Homo sapiens). The experiment can be described thus: Agonist activity at recombinant GST-tagged RXRalpha LBD (unknown origin) assessed as induction of fluorescein labeled D22 coactivator recruitment after 4 hrs by TR-FRET assay. The method in brief: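 5 nM GST-RXRα LBD was incubated with 150 nM fluorescein-D22 peptide at room temperature in Hepes pH 7.4 binding buffer (≤1% DMSO), with 2 nM Tb-anti-GST antibody. The 520/495 nm TR-FRET ratio was read after 4 h and reported as Delta F% relative to samples lacking receptor.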

Experiment [3] shares this target. The experiment can be described thus: Agonist activity at Gal4-fused RXRalpha (unknown origin) transfected in HEK293 cells assessed as induction of transcriptional activity at 4 uM after 24 hrs by luciferase/beta-galactosidase reporter gene assay relative to CD3254. Format: cell-based. The method in brief: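 Gal4-RARα or Gal4-RXRα (10 ng) plus 2 ng β-galactosidase vector, calcium phosphate transfection into HEK-293 cells carrying a 5×UAS luciferase reporter. After 16 h, cells were washed and given 5% charcoal-treated FBS medium, then rested 2 h. Stimulation was with 4 µM compound or 0.1% DMSO; controls were 1 µM atRA (RARα) or 1 µM CD3254 (RXRα). Harvest was at 6 h (RARα) or 24 h (RXRα). Luciferase/β-gal ratio was expressed as fold over unstimulated cells. Data: 2 experiments, triplicate.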
On the technique in general: Reporter assays use an easily measured gene product as a stand-in for the process of interest.

On to `Cc1cc(O)c(C23CC4CC(CC(C4)C2)C3)cc1-c1ccc(/C=C/C(=O)O)cc1Cl`, for which the Activity result in experiment [1] and in experiment [2] was “Dose-dependent effect” each time.

Turning to `COCCOCOc1ccc(-c2ncc(-c3ccc(C(=O)O)cc3)s2)cc1C12CC3CC(CC(C3)C1)C2`, the max activation in experiment [3] was found to be 21%.

As to `COCCOCOc1cc(C)c(-c2ccc(/C=C/C(=O)O)cc2Cl)cc1C12CC3CC(CC(C3)C1)C2`, the Activity entry in experiment [1] and in experiment [2] was “Dose-dependent effect” each time.

On to `COCCOCOc1cc(C)c(-c2ccc3cc(C(=O)O)ccc3c2Cl)cc1C12CC3CC(CC(C3)C1)C2`, for which the Activity entry in experiment [1] and in experiment [2] was “Dose-dependent effect” throughout.

As for `COCCOCOc1cc(C)c(-c2ccc(CC(=O)O)cc2Cl)cc1C12CC3CC(CC(C3)C1)C2`, the Activity entry in experiment [1] and in experiment [2] was “Dose-dependent effect” throughout.
